ChEMBL document CHEMBL1158343, “Synthesis, antimicrobial and antiviral evaluation of substituted imidazole derivatives” (Eur J Med Chem, 2009)
≈ marks a conversion by molar mass, not a printed value.

Experiments:
[1] = system: Aspergillus niger; assay: Antimicrobial activity against Aspergillus niger after 7 days by tube dilution method; type: functional; settings: 168 h
Procedure, shortened: (§1)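 Tube dilution in DMSO (stock 100 mg/ml) with serial dilutions; incubation 37 °C for 48 h for C. albicans (other organisms' times truncated in text). MIC read as lowest concentration inhibiting visible growth. Norfloxacin (bacteria) and fluconazole (fungi) as reference drugs.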

[2] = system: Staphylococcus aureus; assay: Antimicrobial activity against Staphylococcus aureus after 24 hrs by tube dilution method; type: functional; procedure, shortened: as §1
[3] = system: Bacillus subtilis; assay: Antimicrobial activity against Bacillus subtilis after 24 hrs by tube dilution method; type: functional; procedure, shortened: as §1
[4] = system: Escherichia coli; assay: Antimicrobial activity against Escherichia coli after 24 hrs by tube dilution method; type: functional; procedure, shortened: as §1
[5] = system: Candida albicans; assay: Antimicrobial activity against Candida albicans after 48 hrs by tube dilution method; type: functional; procedure, shortened: as §1
[6] = system: Sindbis virus; assay: Antiviral activity against Sindbis virus infected in african green monkey Vero cells assessed as reduction in virus-induced cytopathogenicity after 3 days; type: functional, organism-based; settings: 72 h
[7] = system: Respiratory syncytial virus; assay: Antiviral activity against RSV infected in human HeLa cells assessed as reduction in virus-induced cytopathogenicity after 3 days; type: functional, organism-based; settings: 72 h
[8] = system: Coxsackievirus B4; assay: Antiviral activity against Coxsackievirus B4 infected in african green monkey Vero cells assessed as reduction in virus-induced cytopathogenicity after 3 days; type: functional, organism-based; settings: Enterovirus B, 72 h
[9] = system: Coxsackievirus B4; assay: Antiviral activity against Coxsackievirus B4 infected in human HeLa cells assessed as reduction in virus-induced cytopathogenicity after 3 days; type: functional, organism-based; settings: Enterovirus B, 72 h
[10] = system: Human alphaherpesvirus 2; assay: Antiviral activity against HSV2 G infected in human HEL cells assessed as reduction in virus-induced cytopathogenicity after 3 days; type: functional, organism-based; settings: Human alphaherpesvirus 2, strain G, 72 h
[11] = Cytotoxicity against african green monkey Vero cells assessed as alteration in cell morphology; type: cell-based; settings: chlorocebus sabaeus
Procedure, shortened: (§2)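 Uninfected cell cultures tested in parallel with the CPE-reduction antiviral assay; cells grown to confluency, then serial compound dilutions added and incubated at 37 °C (3 days in the parallel antiviral set-up). Read-out is microscopic examination of morphology; value is the minimum cytotoxic concentration, the lowest causing a microscopically detectable alteration of normal cell morphology.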

[12] = system: Punta Toro virus; assay: Antiviral activity against Punta Toro virus infected in african green monkey Vero cells assessed as reduction in virus-induced cytopathogenicity after 3 days; type: functional, organism-based; settings: 72 h
[13] = Cytotoxicity against human HeLa cells assessed as alteration in cell morphology; type: cell-based; procedure, shortened: as §2
[14] = system: Vesicular stomatitis virus; assay: Antiviral activity against VSV infected in human HEL cells assessed as reduction in virus-induced cytopathogenicity after 3 days; type: functional, organism-based; settings: 72 h
[15] = system: Human respirovirus 3; assay: Antiviral activity against Parainfluenza-3 virus infected in african green monkey Vero cells assessed as reduction in virus-induced cytopathogenicity after 3 days; type: functional, organism-based; settings: Human respirovirus 3, Vero, 72 h
[16] = system: Human alphaherpesvirus 1; assay: Antiviral activity against HSV1 KOS infected in human HEL cells assessed as reduction in virus-induced cytopathogenicity after 3 days; type: functional, organism-based; settings: Human alphaherpesvirus 1, KOS, 72 h
[17] = system: Mammalian orthoreovirus 1; assay: Antiviral activity against Reovirus 1 infected in african green monkey Vero cells assessed as reduction in virus-induced cytopathogenicity after 3 days; type: functional, organism-based; settings: Mammalian orthoreovirus 1, Vero, 72 h
[18] = system: Vesicular stomatitis virus; assay: Antiviral activity against VSV infected in human HeLa cells assessed as reduction in virus-induced cytopathogenicity after 3 days; type: functional, organism-based; settings: 72 h
[19] = system: Human alphaherpesvirus 1; assay: Antiviral activity against thymidine kinase-deficient acyclovir-resistant HSV1 KOS infected in human HEL cells assessed as reduction in virus-induced cytopathogenicity after 3 days; type: functional, organism-based; settings: Human alphaherpesvirus 1, KOS, 72 h
[20] = Cytotoxicity against human HEL cells assessed as alteration in cell morphology; type: cell-based; procedure, shortened: as §2

SMILES	MFC [1] [µM]	MIC [1] [µM]	MBC [2] [µM]	MIC [2] [µM]	MBC [3] [µM]	MIC [3] [µM]	MBC [4] [µM]	MIC [4] [µM]	MFC [5] [µM]	MIC [5] [µM]	EC50 [10] [µg/mL]	EC50 [14] [µg/mL]	EC50 [16] [µg/mL]	EC50 [19] [µg/mL]	MCC [20] [µg/mL]	also measured
Clc1ccccc1-c1ncc[nH]1	280 (≈ 50 µg/mL)	35 (≈ 6.25 µg/mL)	561 (≈ 100 µg/mL)	35 (≈ 6.25 µg/mL)	561 (≈ 100 µg/mL)	702 (≈ 125 µg/mL)	561 (≈ 100 µg/mL)	702 (≈ 125 µg/mL)	561 (≈ 100 µg/mL)	702 (≈ 125 µg/mL)						
O=[N+]([O-])c1ccc(-c2ncc[nH]2)cc1	264 (≈ 49.9 µg/mL)	33 (≈ 6.24 µg/mL)	33 (≈ 6.24 µg/mL)	4 (≈ 0.757 µg/mL)	132 (≈ 25 µg/mL)	16 (≈ 3.03 µg/mL)	33 (≈ 6.24 µg/mL)	4 (≈ 0.757 µg/mL)	264 (≈ 49.9 µg/mL)	33 (≈ 6.24 µg/mL)						
O=C(c1ccc([N+](=O)[O-])cc1)n1ccnc1-c1cccc([N+](=O)[O-])c1	73 (≈ 24.7 µg/mL)	9 (≈ 3.04 µg/mL)	147 (≈ 49.7 µg/mL)	18 (≈ 6.09 µg/mL)	295 (≈ 99.8 µg/mL)	36 (≈ 12.2 µg/mL)	36 (≈ 12.2 µg/mL)	9 (≈ 3.04 µg/mL)	295 (≈ 99.8 µg/mL)	18 (≈ 6.09 µg/mL)	> 100	> 100	> 100	> 100	> 100	EC50 [6]: > 100 µg/mL; EC50 [7]: > 100 µg/mL; EC50 [8]: > 100 µg/mL; EC50 [9]: > 100 µg/mL; MCC [11]: > 100 µg/mL; EC50 [12]: 100 µg/mL (≈ 296 µM); MCC [13]: > 100 µg/mL; EC50 [15]: > 100 µg/mL; EC50 [17]: > 100 µg/mL; EC50 [18]: > 100 µg/mL
COc1ccc(-c2ncc[nH]2)cc1	526 (≈ 91.6 µg/mL)	65 (≈ 11.3 µg/mL)	32 (≈ 5.57 µg/mL)	4 (≈ 0.697 µg/mL)	32 (≈ 5.57 µg/mL)	4 (≈ 0.697 µg/mL)	263 (≈ 45.8 µg/mL)	32 (≈ 5.57 µg/mL)	526 (≈ 91.6 µg/mL)	65 (≈ 11.3 µg/mL)						
c1ccc(-c2ncc[nH]2)cc1 [2-PHENYLIMIDAZOLE]	694 (≈ 100 µg/mL)	86 (≈ 12.4 µg/mL)	43 (≈ 6.2 µg/mL)	5 (≈ 0.721 µg/mL)	43 (≈ 6.2 µg/mL)	5 (≈ 0.721 µg/mL)	43 (≈ 6.2 µg/mL)	5 (≈ 0.721 µg/mL)	347 (≈ 50 µg/mL)	43 (≈ 6.2 µg/mL)						
Nc1ncnc2c1ncn2C[C@H](O)CO [(S)-DHPA]																EC50 [6]: > 250 µg/mL; EC50 [7]: > 250 µg/mL; EC50 [8]: > 250 µg/mL; EC50 [9]: > 250 µg/mL; MCC [11]: > 250 µg/mL; EC50 [12]: > 250 µg/mL; MCC [13]: > 250 µg/mL; EC50 [15]: > 250 µg/mL; EC50 [17]: > 250 µg/mL; EC50 [18]: > 250 µg/mL
O=c1[nH]c(=O)n([C@H]2C[C@H](O)[C@@H](CO)O2)cc1/C=C/Br [BRIVUDINE]											29 (≈ 87.1 µM)	> 250	0.04 (≈ 0.12 µM)	96 (≈ 288 µM)	> 250	
Nc1ccn(C[C@@H](CO)OCP(=O)(O)O)c(=O)n1.O.O [CIDOFOVIR]											2	> 250		2	> 250	
OC(Cn1cncn1)(Cn1cncn1)c1ccc(F)cc1F [FLUCONAZOLE]	40 (≈ 12.3 µg/mL)	1 (≈ 0.306 µg/mL)							40 (≈ 12.3 µg/mL)	1 (≈ 0.306 µg/mL)						
Nc1nc2c(ncn2COC(CO)CO)c(=O)[nH]1 [GANCICLOVIR]											0.06 (≈ 0.235 µM)	> 100	0.06 (≈ 0.235 µM)	1 (≈ 3.92 µM)	> 100	
CCn1cc(C(=O)O)c(=O)c2cc(F)c(N3CCNCC3)cc21 [NORFLOXACIN]			19 (≈ 6.07 µg/mL)	2 (≈ 0.639 µg/mL)	19 (≈ 6.07 µg/mL)	2 (≈ 0.639 µg/mL)	19 (≈ 6.07 µg/mL)	2 (≈ 0.639 µg/mL)								
NC(=O)c1ncn([C@@H]2O[C@H](CO)[C@@H](O)[C@H]2O)n1 [RIBAVIRIN]											> 250		> 250	> 250	> 250	EC50 [6]: > 250 µg/mL; EC50 [8]: > 250 µg/mL; MCC [11]: > 250 µg/mL; MCC [13]: > 250 µg/mL; EC50 [17]: > 250 µg/mL
